{
  "source": "ChEMBL document CHEMBL4152363",
  "about": "“Andrographolide derivative as STAT3 inhibitor that protects acute liver damage in mice” (Bioorg Med Chem, 2018)",
  "key": {"[1]": {"molecular_target": "T1, Signal transducer and activator of transcription 3 (Homo sapiens, UniProt P40763)", "T1 sequence (P40763 whole entry)": "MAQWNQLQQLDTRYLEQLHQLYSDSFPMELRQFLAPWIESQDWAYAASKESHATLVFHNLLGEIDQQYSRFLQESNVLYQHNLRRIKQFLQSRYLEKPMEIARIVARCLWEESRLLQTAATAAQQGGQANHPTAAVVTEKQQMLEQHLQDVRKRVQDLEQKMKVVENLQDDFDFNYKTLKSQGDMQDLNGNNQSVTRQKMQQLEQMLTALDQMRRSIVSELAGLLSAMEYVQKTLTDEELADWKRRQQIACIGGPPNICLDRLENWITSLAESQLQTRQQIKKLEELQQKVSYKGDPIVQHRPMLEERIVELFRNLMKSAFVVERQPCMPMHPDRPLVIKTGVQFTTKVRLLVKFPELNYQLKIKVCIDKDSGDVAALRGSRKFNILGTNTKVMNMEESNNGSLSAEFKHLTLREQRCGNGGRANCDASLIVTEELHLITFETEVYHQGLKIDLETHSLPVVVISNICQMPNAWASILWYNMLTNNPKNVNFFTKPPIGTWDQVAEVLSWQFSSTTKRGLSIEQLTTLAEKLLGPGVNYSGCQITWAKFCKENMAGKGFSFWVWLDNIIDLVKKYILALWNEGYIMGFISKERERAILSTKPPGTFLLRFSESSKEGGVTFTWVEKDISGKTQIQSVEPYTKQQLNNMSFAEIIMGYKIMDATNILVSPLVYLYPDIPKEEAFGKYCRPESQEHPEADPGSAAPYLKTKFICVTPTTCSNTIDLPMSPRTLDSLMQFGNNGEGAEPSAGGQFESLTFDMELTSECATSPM", "assay": "Inhibition of IL-6 stimulated STAT3 activation in human AD293 cells incubated with IL-6 for 16 hrs followed by compound addition measured after 6 hrs by luciferase reporter gene assay", "assay_type": "cell-based", "method_in_brief": "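AD-293 cells stimulated with 2.5 μg/mL IL-6; compound treatment 6 h; luciferase activity read from cell extracts; EC50 derived.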"}, "AD293": {"tested_on": "AD293", "assay": "Cytotoxicity against human AD293 cells", "assay_type": "cell-based", "conditions": "ad293", "method_in_brief": "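AD-293 or HeLa cells grown in high-glucose DMEM with 10% FBS and 1% penicillin-streptomycin; compound exposure 24 h; cytotoxicity reported as CC10.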"}, "[2]": {"molecular_target": "T1, Signal transducer and activator of transcription 3", "assay": "Inhibition of […] activation in human HeLa cells incubated […] for 16 hrs followed by compound addition measured after 4 hrs by luciferase reporter gene assay", "assay_type": "cell-based", "method_in_brief": "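NF-κB pathway in AD-293 or HeLa cells stimulated with 50 ng/mL TNF-α; compound treatment 4 h; luciferase activity read from cell extracts; EC50 derived.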"}, "[3]": {"molecular_target": "T1, Signal transducer and activator of transcription 3", "assay": "Inhibition of IFNgamma-stimulated STAT3 phosphorylation at Tyr705 residues in human AD293 cell lysates incubated with IFNgamma followed by compound addition at 10 uM by Western blot analysis", "method_in_brief": "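AD-293 cells treated with 1 μg/mL IFN-γ alone or with compounds at 10 μM; phospho- and total STAT1 and STAT3 assessed by western blot; representative of at least three independent experiments.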"}, "Mus musculus [4]": {"tested_on": "Mus musculus", "assay": "Hepatoprotective activity against CCL4-induced acute liver damage in Balb/c mouse assessed as decrease in hepatic damage at 30 mg/kg, po qd for 7 days measured after 16 hrs post CCL4 challenge by hematoxylin-eosin staining based light microscopy", "assay_type": "functional, organism-based", "method_in_brief": "(§1)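 Male BalB/C mice given oral 30 mg/kg daily for 7 days, then sc CCl4 (40% in olive oil, 10 ml/kg); sacrificed 16 h later; livers fixed in 10% formaldehyde, paraffin sections stained with H&E or Masson's trichrome, light microscopy, ≥3 sections per liver; n=5, two experiments.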"}, "Mus musculus [5]": {"tested_on": "Mus musculus", "assay": "Hepatoprotective activity against CCL4-induced acute liver damage in Balb/c mouse assessed as decrease in number of necrotic cells at 30 mg/kg, po qd for 7 days measured after 16 hrs post CCL4 challenge by hematoxylin-eosin staining based light microscopy", "assay_type": "functional, organism-based", "method_in_brief": "as §1"}, "Mus musculus [6]": {"tested_on": "Mus musculus", "assay": "Hepatoprotective activity against CCL4-induced acute liver damage in Balb/c mouse assessed as increase in number of PCNA positive cells at 30 mg/kg, po qd for 7 days measured after 16 hrs post CCL4 challenge by hematoxylin staining based immunohistochemistry method", "assay_type": "functional, organism-based", "method_in_brief": "(§2)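 Liver sections from mice dosed orally 30 mg/kg daily 7 days then sc CCl4, killed 16 h after; H2O2 block, goat serum/BSA/gelatin blocking 1 h RT, primary antibody (α-SMA, Ki67, PCNA or STAT3) 4 °C overnight, HRP secondary, DAB, hematoxylin counterstain; >30 fields at 400× quantified; n=5.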"}, "Mus musculus [7]": {"tested_on": "Mus musculus", "assay": "Hepatoprotective activity against CCL4-induced acute liver damage in Balb/c mouse assessed as increase in number of Ki67 positive cells at 30 mg/kg, po qd for 7 days measured after 16 hrs post CCL4 challenge by hematoxylin staining based immunohistochemistry method", "assay_type": "functional, organism-based", "method_in_brief": "as §2"}, "Mus musculus [8]": {"tested_on": "Mus musculus", "assay": "Antifibrotic activity in CCL4-induced acute liver damage Balb/c mouse model assessed as decrease in alpha-SMA expression in areas surrounding blood vessels at 30 mg/kg, po qd for 7 days measured after 16 hrs post CCL4 challenge by masson trichome staining based assay", "assay_type": "functional, organism-based", "conditions": "in the assay text read “immunohistochemistry” for “masson trichome staining based assay”", "method_in_brief": "as §2"}, "Mus musculus [9]": {"tested_on": "Mus musculus", "assay": "Reduction in MMP10 mRNA expression level in CCL4-induced acute liver damage in Balb/c mouse at 30 mg/kg, po qd for 7 days measured after 16 hrs post CCL4 challenge by qRT-PCR method", "assay_type": "functional, organism-based", "method_in_brief": "(§3)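 Mice given 30 mg/kg orally once daily 7 days before sc CCl4 (40% in olive oil, 10 ml/kg); livers harvested 16 h later, PBS-washed, stored at −70 °C for RNA extraction and transcript quantification; n=5, two independent experiments.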"}, "Mus musculus [10]": {"tested_on": "Mus musculus", "assay": "Reduction in MMP13 mRNA expression level in CCL4-induced acute liver damage in Balb/c mouse at 30 mg/kg, po qd for 7 days measured after 16 hrs post CCL4 challenge by qRT-PCR method", "assay_type": "functional, organism-based", "method_in_brief": "as §3"}, "Mus musculus [11]": {"tested_on": "Mus musculus", "assay": "Reduction in MMP9 mRNA expression level in CCL4-induced acute liver damage in Balb/c mouse at 30 mg/kg, po qd for 7 days measured after 16 hrs post CCL4 challenge by qRT-PCR method", "assay_type": "functional, organism-based", "method_in_brief": "as §3"}, "Mus musculus [12]": {"tested_on": "Mus musculus", "assay": "Reduction in Col3a1 mRNA expression level in CCL4-induced acute liver damage in Balb/c mouse at 30 mg/kg, po qd for 7 days measured after 16 hrs post CCL4 challenge by qRT-PCR method", "assay_type": "functional, organism-based", "method_in_brief": "as §3"}, "Mus musculus [13]": {"tested_on": "Mus musculus", "assay": "Reduction in serum ALT level in CCL4-induced acute liver damage in Balb/c mouse at 30 mg/kg, po qd for 7 days measured after 16 hrs post CCL4 challenge […]", "assay_type": "functional, organism-based"}, "Mus musculus [14]": {"tested_on": "Mus musculus", "assay": "In vivo inhibition of STAT3 expression level in CCL4-induced acute liver damage in Balb/c mouse assessed as decrease in nuclear STAT3 phosphorylation at 30 mg/kg, po qd for 7 days measured after 16 hrs post CCL4 challenge by hematoxylin staining based immunohistochemistry method", "assay_type": "functional, organism-based", "method_in_brief": "as §2"}, "Mus musculus [15]": {"tested_on": "Mus musculus", "assay": "Antiinflammatory activity in CCL4-induced acute liver damage Balb/c mouse model assessed as decrease in serum MCP-1 levels at 30 mg/kg, po qd for 7 days measured after 16 hrs post CCL4 challenge", "assay_type": "functional, organism-based", "method_in_brief": "(§4)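 BalB/C males dosed orally 30 mg/kg daily for 7 days, then sc CCl4 (40% in olive oil, 10 ml/kg); serum collected 16 h post-CCl4 after CO2 anaesthesia, stored at −70 °C until IL-6, MCP-1 or TGF-β analysis; n=5.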"}, "Mus musculus [16]": {"tested_on": "Mus musculus", "assay": "Antiinflammatory activity in CCL4-induced acute liver damage Balb/c mouse model assessed as decrease in serum TGF-beta levels at 30 mg/kg, po qd for 7 days measured after 16 hrs post CCL4 challenge", "assay_type": "functional, organism-based", "method_in_brief": "as §4"}, "Mus musculus [17]": {"tested_on": "Mus musculus", "assay": "Reduction in SMAD2 mRNA expression level in liver of CCL4-induced acute liver damage in Balb/c mouse at 30 mg/kg, po qd for 7 days measured after 16 hrs post CCL4 challenge by qRT-PCR method", "assay_type": "functional, organism-based", "method_in_brief": "as §3"}, "Mus musculus [18]": {"tested_on": "Mus musculus", "assay": "Reduction in SMAD3 mRNA expression level in liver of CCL4-induced acute liver damage in Balb/c mouse at 30 mg/kg, po qd for 7 days measured after 16 hrs post CCL4 challenge by qRT-PCR method", "assay_type": "functional, organism-based", "method_in_brief": "as §3"}, "[19]": {"molecular_target": "T1, Signal transducer and activator of transcription 3", "assay": "Inhibition of STAT3 in human AD293 cells assessed as decrease in TGFbeta-stimulated SMAD2/3 activation up to 10 uM incubated for 16 hrs by luciferase reporter gene assay relative to control", "assay_type": "cell-based", "method_in_brief": "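AD-293 cells carrying SMAD2/3 promoter in pGL4.20 luciferase vector, stimulated with TGF-β 100 ng/ml for 16 h with compound up to 10 µM; luciferase activity measured in cell extracts.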"}},
  "note": "Calls of active or inactive are those of the source. The calls are words filed in the database; no cut-off is given here.",
  "data": [
    {"smiles": "CC(C)(C)[Si](C)(C)O[C@@H]1COC(=O)/C1=C/C[C@@H]1[C@]2(CC[C@H]3[C@@]1(C)CCC(=O)[C@@]3(C)CO)CO2", "values": [
      {"measurement": "EC50", "setting": "[1]", "result": 3.95, "unit": "µM"},
      {"measurement": "CC10", "setting": "AD293", "result": "> 10", "unit": "µM"},
      {"measurement": "EC50", "setting": "[2]", "result": "> 10", "unit": "µM"},
      {"measurement": "inhibition", "setting": "[3]", "result": "> 50", "unit": "%"},
      {"measurement": "Activity", "setting": "Mus musculus [4]", "result": "Active"},
      {"measurement": "Activity", "setting": "Mus musculus [5]", "result": "Active"},
      {"measurement": "Activity", "setting": "Mus musculus [6]", "result": "Active"},
      {"measurement": "Activity", "setting": "Mus musculus [7]", "result": "Active"},
      {"measurement": "Activity", "setting": "Mus musculus [8]", "result": "Active"},
      {"measurement": "Activity", "setting": "Mus musculus [9]", "result": "Active"},
      {"measurement": "Activity", "setting": "Mus musculus [10]", "result": "Active"},
      {"measurement": "Activity", "setting": "Mus musculus [11]", "result": "inactive"},
      {"measurement": "Activity", "setting": "Mus musculus [12]", "result": "inactive"},
      {"measurement": "Activity", "setting": "Mus musculus [13]", "result": "inactive"},
      {"measurement": "inhibition", "setting": "Mus musculus [14]", "result": "Active"},
      {"measurement": "Activity", "setting": "Mus musculus [15]", "result": "Active"},
      {"measurement": "Activity", "setting": "Mus musculus [16]", "result": "Active"},
      {"measurement": "Activity", "setting": "Mus musculus [17]", "result": "inactive"},
      {"measurement": "Activity", "setting": "Mus musculus [18]", "result": "inactive"},
      {"measurement": "inhibition", "setting": "[19]", "result": "< 50", "unit": "%"}
    ]}
  ]
}
